This is an account of results in ChEMBL document CHEMBL3244412, “Benzopyrones. 14. Synthesis and antiallergic properties of some N-tetrazolylcarboxamides and related compounds” (1978).

In brackets after ≈: the same amount, converted by molar mass.

Broadly, the inhibition in vivo is the share of the control response that was lost under treatment. A word on the ED50: it is the dose at which the effect has come halfway, by size or by number of responders. The inhibition is the drop in the measured response relative to a control, in per cent.

The subject of test [1] is Rattus norvegicus. As to the kind of experiment: Antiallergic activity in rat assessed as inhibition of DNP-ovalbumin-induced passive cutaneous anaphylaxis at 5 mg/kg, iv after 30 mins relative to control. It is filed as functional. Conditions: 0.5 h. In short, it runs like this:
(§1)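 Female albino rats (groups of four) were shaved and sensitized by dorsal intradermal injection of 0.1 mL diluted rat reaginic anti-DNP-ovalbumin serum, raised with Bordetella pertussis adjuvant. After 48 h they were challenged iv with 2 mg DNP-ovalbumin in 0.5 mL 1% Evans blue/saline, with the compound given iv in aqueous solution at the same time. After 30 min, skin weals were scored visually on a 5-point scale; % inhibition was taken versus vehicle controls.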

Test [2] is described as follows: Antianaphylactic activity in rat mast cells assessed as inhibition of DNP-ovalbumin-induced histamine release after 15 mins by superfusion assay relative to 4-oxo-N-(5-tetrazolyl)-4H-l-benzopyran-2-carboxamide. It is filed as functional, Mast cell. In short, it runs like this: (§2)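 Peritoneal and pleural cells from male albino rats were washed, sensitized with 1:10 rat reaginic anti-DNP-ovalbumin serum for 2 h at 37 °C, and resuspended at 1.2-1.7 × 10⁵ mast cells/mL. Compound and DNP-ovalbumin were added together and incubated for 15 min at 37 °C. Supernatant (free) and lysed-cell (residual) histamine were assayed by guinea pig ileum superfusion bioassay. Inhibition of net histamine release was used to derive EC50 from dose ranging against the reference compound.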

The nature of test [3]: Antianaphylactic activity in rat mast cells assessed as inhibition of DNP-ovalbumin-induced histamine release after 15 mins by superfusion assay. It is filed as functional. Conditions: Mast cell, 0.25 h, read-out: ED50 (the source's name). In short, it runs like this: as §2
For test [4], the system named is Rattus norvegicus. In words: Antiallergic activity in iv dosed rat assessed as inhibition of DNP-ovalbumin-induced passive cutaneous anaphylaxis after 30 mins. It is filed as functional. Conditions: 0.5 h. In short, it runs like this: as §1
The test system of test [5] is Rattus norvegicus. In words: Antiallergic activity in po dosed rat assessed as inhibition of DNP-ovalbumin-induced passive cutaneous anaphylaxis administered 10 mins prior to DNP-ovalbumin-challenge. It is filed as functional. In short, it runs like this: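 This rat passive cutaneous anaphylaxis model used reaginic anti-DNP-ovalbumin serum given intradermally, iv DNP-ovalbumin with Evans blue 48 h later, and weal scoring. Rats were starved overnight and dosed orally with the compound in aqueous solution 10 min before iv antigen challenge. ED50 was calculated with 95% confidence limits, assuming a log-linear dose response.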

Test [6] is filed under the species Homo sapiens. As to the kind of experiment: Antianaphylactic activity in human lung fragments assessed as inhibition of sheep anti-human IgE-induced histamine release at 0.18 ug/ml treated 10 mins prior to sheep anti-human IgE-challenge measured after 15 mins by superfusion assay relative to control. It is filed as functional. In short, it runs like this:
(§3)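 Human lung fragments in Tyrode's solution were incubated with the compound for 10 min, then challenged with sheep anti-human IgE and centrifuged for 15 min after challenge. Free and residual histamine were measured by superfusion bioassay on atropine-treated guinea pig ileum. % release and % inhibition were calculated from net release. Values are means of three experiments, each in duplicate.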

For test [7], the species on record is Homo sapiens. As to the kind of experiment: Antianaphylactic activity in human lung fragments assessed as inhibition of sheep anti-human IgE-induced histamine release at 18 ug/ml treated 10 mins prior to sheep anti-human IgE-challenge measured after 15 mins by superfusion assay relative to control. The class given is functional. In short, it runs like this: as §3

Test [8] is filed under the species Homo sapiens. As to the kind of experiment: Antianaphylactic activity in human lung fragments assessed as inhibition of sheep anti-human IgE-induced histamine release at 180 ug/ml treated 10 mins prior to sheep anti-human IgE-challenge measured after 15 mins by superfusion assay relative to control. The class given is functional. In short, it runs like this:
as §3

The subject of test [9] is Rattus norvegicus. As to the kind of experiment: Antiallergic activity in rat assessed as inhibition of DNP-ovalbumin-induced passive cutaneous anaphylaxis at 1 mg/kg, iv after 30 mins relative to control. The class given is functional. The note with it: Rattus norvegicus, iv, 0.5 h. In short, it runs like this: as §1
The species named for test [10] is Homo sapiens. In words: Antianaphylactic activity in human lung fragments assessed as inhibition of sheep anti-human IgE-induced histamine release at 1.8 ug/ml treated 10 mins prior to sheep anti-human IgE-challenge measured after 15 mins by superfusion assay relative to control. The class given is functional. In short, it runs like this: as §3
Test [11] is filed under the species Homo sapiens. As to the kind of experiment: Antianaphylactic activity in human lung fragments assessed as inhibition of sheep anti-human IgE-induced histamine release treated 10 mins prior to sheep anti-human IgE-challenge measured after 15 mins by superfusion assay. The class given is functional. In short, it runs like this:
as §3

In the case of `O=c1c(-n2nn[nH]c2=O)coc2ccccc12`, in the test with Rattus norvegicus [1], the inhibition in vivo at 5 mg/kg amounted to 75%. Further, the “fold change (potency relative to reference compound)” value in [2] stood at 0.01. Further, in test [3], the EC50 came out at 5 µg/mL (≈ 21.7 µM).

`O=C(Nc1nnn[nH]1)c1cc(=O)c2ccccc2o1`: the figures for the ED50 in the test with Rattus norvegicus [4] and with Rattus norvegicus [5] were 0.037 mg/kg and 21 mg/kg, respectively. Further, the inhibition in the test filed under Homo sapiens [6] is 5%; in the test listed under Homo sapiens [7], 43.3%; in the test listed under Homo sapiens [8], 61.6%; in the test listed under Homo sapiens [10], 46.4%; in the test filed under Homo sapiens [11] it was “Dose-dependent effect”. In test [2], the “fold change (potency relative to reference compound)” value amounted to 1. In addition, the EC50 in test [3] came to 0.08 µg/mL (≈ 0.311 µM). Moreover, in the test with Rattus norvegicus [9], the inhibition in vivo at 1 mg/kg was 100%.

On to `O=C(Cc1nnn[nH]1)Nc1coc2ccccc2c1=O`, for which the inhibition in vivo at 5 mg/kg in the test with Rattus norvegicus [1] was found to be 0%. For the same compound, the “fold change (potency relative to reference compound)” value in test [2] was <0.005. Besides, the EC50 in test [3] is > 18 µg/mL.

On to `O=C(Nc1nnn[nH]1)c1cc2ccccc2c(=O)o1`, for which the “fold change (potency relative to reference compound)” value in test [2] was <0.005. For the same compound, the EC50 in test [3] was > 18 µg/mL. Further, the inhibition in vivo at 1 mg/kg in the test with Rattus norvegicus [9] is 0%.

Regarding `O=C(NCCO)c1ccc2oc(C(=O)NCCO)cc(=O)c2c1`, the “fold change (potency relative to reference compound)” value in test [2] is given as <0.005. For the same compound, the EC50 in [3] was > 18 µg/mL. Besides, the inhibition in vivo at 1 mg/kg in the test with Rattus norvegicus [9] turned out to be 15%.
